According to PMC3528827 (ACS chemical biology, 2012):

How the values were obtained:
S1P3 [1] = target: T1, S1P3 (Homo sapiens, UniProt Q99500); experiment: Ligand-induced ERK phosphorylation; format: cell-based; settings: for ERK phosphorylation response: WT S1P3 Jump-In CHO cells
How it was run: (§1)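 Jump-In TI CHO-K cells carrying N-terminal triple-HA-tagged WT or point-mutant S1P3, stably retargeted and selected 4 weeks with blasticidin 10 μg/mL. Serum-starved 4 h, then exposed 5 min to increasing agonist. For antagonism, 1 uM antagonist was added 15 min beforehand or premixed with agonist. Phospho-p44/42 MAPK (Thr202/Tyr204) measured by sandwich ELISA; EC50 fitted from dose-response curves.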

[2] = target: WT, W256L, and F263L mutant S1P3 (Homo sapiens, UniProt Q99500); experiment: [33P]S1P radioligand binding and competition, Jump-In CHO cells; settings: 0.1 nM [33P]S1P, W256L and F263L Jump-In cell lines (all cell lines)
How it was run: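 Jump-In TI CHO-K cells (5 × 105) stably expressing WT, W256L or F263L S1P3, serum-starved 4 h. Incubated 30 min at 4 °C with 0.1 nM [33P]S1P plus increasing competitor in 20 mM Tris-HCl pH 7.5, NaCl, NaF, EDTA, Na3VO4, 0.5% fatty-acid-free BSA and protease inhibitors. Washed three times cold, lysed in 0.5% SDS, scintillation-counted. Normalized to each line's uncompeted binding (100%).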

[3] = test system: full panel of S1P receptors; experiment: Profiling against the full panel of S1P receptors; format: cell-based; settings: Supporting Table S3
Solubility = format: physicochemical
[4] = Stability in biological systems; format: in vitro ADME
[5] = test system: panel of 55 GPCRs, ion channels, and transporters; experiment: Ricerca profiling panel
R114A mutant S1P3 = R114A mutant S1P3 (Homo sapiens, UniProt Q99500, R114A); experiment: ERK phosphorylation, R114A mutant S1P3 Jump-In CHO cells; format: cell-based; settings: R114A mutant vs WT
How it was run: as §1

M98A mutant S1P3 = M98A mutant S1P3 (Homo sapiens, UniProt Q99500, M98A); experiment: ERK phosphorylation, M98A mutant S1P3 Jump-In CHO cells; format: cell-based
How it was run: as §1

F263L S1P3 [6] = target: T2, F263L S1P3 (Homo sapiens, UniProt Q99500, F263L); experiment: ERK phosphorylation, F263L mutant S1P3; format: cell-based; settings: ERK phosphorylation assay, vs WT
How it was run: as §1

W256L S1P3 = W256L S1P3 (Homo sapiens, UniProt Q99500, W256L); experiment: ERK phosphorylation, W256L mutant S1P3; format: cell-based; settings: ERK phosphorylation assay, vs WT
How it was run: as §1

F263L S1P3 [7] = target: T2, F263L S1P3; experiment: MAPmates multiplex assay pERK1/2; format: cell-based
S1P3 [8] = target: T1, S1P3; experiment: Receptor assays coupled to Gi and Gq; format: cell-based; settings: ERK phosphorylation, calcium flux, β-arrestin, NFAT-β-lactamase assays
S1P3 [9] = target: T1, S1P3; experiment: S1P3-NFAT β-lactamase reporter; format: cell-based; settings: S1P3-CHO cells, calcium flux dependent β-lactamase assay
How it was run: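 CHO cells stably expressing human S1P3 and an NFAT-β-lactamase reporter, plated at 1 × 10^6/mL in phenol red-free DMEM with 0.5% charcoal/dextran FBS and held overnight at 37°C, 5% CO2. S1P dilution series plus six fixed allosteric-agonist levels (EC0–EC80), single-agonist controls, 4 h at 37°C. β-Lactamase FRET substrate with probenecid added, 2 h at room temperature. Read at ex 405 / em 535 and 460 nm. Mean ± SEM.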

S1P1 = settings: read-out: S1P1 EC50; in vitro; cited from earlier work
S1P2 = settings: read-out: S1P2 EC50; in vitro; cited from earlier work
S1P4 = settings: read-out: S1P4 EC50; in vitro; cited from earlier work
S1P5 = settings: read-out: S1P5 EC50; in vitro; cited from earlier work
[10] = ERK phosphorylation, SPM-242 at 1 uM

T1 sequence (Q99500 whole entry): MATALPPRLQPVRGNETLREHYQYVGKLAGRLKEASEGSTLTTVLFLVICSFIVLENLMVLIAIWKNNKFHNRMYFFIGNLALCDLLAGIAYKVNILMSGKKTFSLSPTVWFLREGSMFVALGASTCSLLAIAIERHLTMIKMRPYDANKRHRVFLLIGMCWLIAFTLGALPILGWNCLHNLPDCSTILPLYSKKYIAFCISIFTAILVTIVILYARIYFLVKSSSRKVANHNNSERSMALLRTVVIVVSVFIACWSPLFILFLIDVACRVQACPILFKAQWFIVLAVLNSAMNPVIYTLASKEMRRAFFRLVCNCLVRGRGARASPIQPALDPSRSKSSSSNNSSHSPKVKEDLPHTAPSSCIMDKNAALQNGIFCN
Sequence of WT, W256L, and F263L mutant S1P3 (Q99500 whole entry W256L/F263L): as the sequence (Q99500 whole entry) above, with W256L, F263L counted along it
T2 sequence (Q99500 whole entry F263L): as the sequence (Q99500 whole entry) above, with F263L counted along it
Sequence of M98A mutant S1P3 (Q99500 whole entry M98A): as the sequence (Q99500 whole entry) above, with M98A counted along it
Sequence of W256L S1P3 (Q99500 whole entry W256L): as the sequence (Q99500 whole entry) above, with W256L counted along it
Sequence of R114A mutant S1P3 (Q99500 whole entry R114A): as the sequence (Q99500 whole entry) above, with R114A counted along it

agonist efficacy: maximum level of ERK phosphorylation compared with S1P (S1P3 [1]; WT S1P3 Jump-In stable CHO cells)	ERK phosphorylation response (R114A mutant S1P3)	effect of W256L mutation on ligand-induced receptor activation (W256L S1P3)	signalling bias compared to S1P (S1P3 [8])	response on co-application of S1P and CYM-5541 (S1P3 [9])	SMILES	right-shift of the concentration response curve of S1P (S1P3 [1]; [10]) [fold]	shift of the concentration response curve of CYM-5541 (S1P3 [1]; [10]) [fold]	competition for [33P]S1P binding [2]	selectivity among S1P receptors [3]	solubility (Solubility)	stability of phosphate-ester bond [4]	ERK phosphorylation response (S1P3 [1])	activity in Ricerca profiling panel [5]	ERK phosphorylation response (M98A mutant S1P3)	effect of F263L mutation on ligand-induced receptor activation (F263L S1P3 [6])	receptor activation (pERK1/2) compared to WT S1P3 (F263L S1P3 [7])	EC50 (S1P1) [µM]	EC50 (S1P2) [µM]	EC50 (S1P4) [µM]	EC50 (S1P5) [µM]
					NC(CO)(CCc1ccc(Sc2cccc(O)c2)cc1Cl)COP(=O)(O)O (single isomer, unassigned; (+)) [SPM-242, (+)-2-amino-4-(2-chloro-4-((3-hydroxyphenyl)thio)phenyl)-2-(hydroxymethyl)butyl dihydrogen phosphate]	152	6	reversed [^33P]S1P binding competitively in a dose dependent manner	selective for S1P3	low solubility	extremely labile									
full agonist	comparable for WT and R114A	did not affect	no such differences were observed	additive and no synergy was observed	O=C(c1cc(C2CC2)on1)N(C1CCCCC1)C1CCCCC1 [CYM-5541, N,N-dicyclohexyl(5-cyclopropylisoxazol-3-yl)carboxamide]			unable to compete		low solubility		agonist dose-dependent ERK phosphorylation	no significant activities	agonist dose-dependent ERK phosphorylation	shifted CYM-5541-induced receptor activation	significantly diminished receptor activation	> 10	> 50	> 50	> 25
	unable to respond	did not affect			CCCCCCCCCCCCC/C=C/[C@@H](O)[C@@H](N)COP(=O)(O)O [S1P, Sphingosine 1-phosphate, reference compound]			competitively reversed in a dose dependent manner				agonist dose-dependent ERK phosphorylation		agonist dose-dependent ERK phosphorylation	not S1P-induced activation					
